In ChEMBL document CHEMBL2169822, “Discovery and optimization of 1,3,4-trisubstituted-pyrazolone derivatives as novel, potent, and nonsteroidal farnesoid X receptor (FXR) selective antagonists” (J Med Chem, 2012):
The source made the active and inactive calls. No cut-off for these calls is given here.

Experiments:
[1] = target: T1, Retinoic acid receptor RXR-alpha (Homo sapiens) (UniProt P19793); assay: Antagonist activity at recombinant RXRalpha LBD expressed in HEK293T cells co-expressing GAL4 DBD assessed as inhibition of 9cRA-induced transactivation at 20 uM by luciferase reporter gene assay; assay type: functional, cell-based; conditions: HEK-293T
T1 sequence (whole entry): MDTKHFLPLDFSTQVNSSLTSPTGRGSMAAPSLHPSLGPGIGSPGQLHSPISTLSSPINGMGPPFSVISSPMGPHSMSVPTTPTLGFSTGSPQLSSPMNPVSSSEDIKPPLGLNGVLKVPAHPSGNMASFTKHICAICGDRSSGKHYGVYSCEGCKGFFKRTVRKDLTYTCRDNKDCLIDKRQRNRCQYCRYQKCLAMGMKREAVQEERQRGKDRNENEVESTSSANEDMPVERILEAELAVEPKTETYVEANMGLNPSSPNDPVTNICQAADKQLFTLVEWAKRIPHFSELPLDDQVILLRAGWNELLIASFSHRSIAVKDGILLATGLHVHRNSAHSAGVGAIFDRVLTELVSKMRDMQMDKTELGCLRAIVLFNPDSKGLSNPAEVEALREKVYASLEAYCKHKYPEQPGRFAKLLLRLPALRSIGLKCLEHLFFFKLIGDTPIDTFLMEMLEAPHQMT
Summary of the method: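 One-hybrid assay in HEK293T cells cotransfected with a Gal4 DBD–NR-LBD fusion (RXRα, LXRα, GR, PR, PPARδ or PPARγ) plus UAS-TK-Luc reporter. Compound was 20 μM, given alone or with agonist: 9cRA 0.1 μM (RXRα), TO901317 0.5 μM (LXRα), dexamethasone 50 nM (GR), progesterone 100 nM (PR), GW1516 10 μM (PPARδ), rosiglitazone 10 μM (PPARγ). Luciferase read-out; three independent experiments.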

[2] = tested on: HEK-293T; assay: Antagonist activity at FXRalphaLBD expressed in HEK293T cells co-expressing GAL4 DBD assessed as inhibition of CDCA-induced transactivation at 60 uM after 18 hrs by luciferase reporter gene assay; assay type: functional, cell-based; conditions: Homo sapiens
Summary of the method: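 Mammalian one-hybrid assay in HEK293T cells cotransfected with pCMX-Gal4DBD-FXRαLBD, UAS-TK-Luc reporter and pRL-SV40 Renilla vector. Cells were exposed to vehicle or compound for 18 h, with or without 20 μM CDCA. Read-out was dual-luciferase. Three independent experiments.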

[3] = Binding affinity to FXRalphaLBD assessed as increase in thermal stability
Summary of the method: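 DSC with 2 mg/mL FXRαLBD in 20 mM Tris-HCl, 50 mM NaCl, pH 8.0, with DMSO or compound at a compound:protein ratio of 5:1, against the dialysis buffer as reference. Scan was 10–110 °C at 90 °C/h, giving Tm.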

[4] = (§1) Antagonist activity at GST-tagged human recombinant FXRalphaLBD expressed in Escherichia coli BL21 cells assessed as inhibition of CDCA-induced SRC-1 co-activator association by HTRF assay; assay type: functional
Summary of the method: (§2)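 HTRF coactivator recruitment: 10 nM GST-human FXRαLBD (residues 238–473, E. coli BL21(DE3)), 0.83 nM anti-GST-Eu cryptate, 100 nM biotin-SRC1 peptide, 41.75 nM SA/XL665. Buffer was 50 mM Hepes pH 7.0, 125 mM KF, 0.125% CHAPS, 0.05% dry milk. Compound alone or with CDCA, 30 min at room temperature. Signal was 1000×(668/620 nm). Primary screen at 40 μM; IC50 as mean ± SE, three experiments.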

[5] = tested on: BL21; assay: as §1; assay type: functional; summary of the method: as §2
[6] = Antagonist activity at GST-tagged human recombinant FXRalphaLBD expressed in Escherichia coli BL21 cells assessed as inhibition of CDCA-induced SRC-1 co-activator association at 40 uM by HTRF assay; assay type: functional; summary of the method: as §2
[7] = target: T2, Bile acid receptor (Homo sapiens) (UniProt Q96RI1); assay: Antagonist activity at human FXR in human HepG2 cells assessed as reduction in triglyceride level after 24 hrs; assay type: functional, cell-based
T2 sequence (whole entry): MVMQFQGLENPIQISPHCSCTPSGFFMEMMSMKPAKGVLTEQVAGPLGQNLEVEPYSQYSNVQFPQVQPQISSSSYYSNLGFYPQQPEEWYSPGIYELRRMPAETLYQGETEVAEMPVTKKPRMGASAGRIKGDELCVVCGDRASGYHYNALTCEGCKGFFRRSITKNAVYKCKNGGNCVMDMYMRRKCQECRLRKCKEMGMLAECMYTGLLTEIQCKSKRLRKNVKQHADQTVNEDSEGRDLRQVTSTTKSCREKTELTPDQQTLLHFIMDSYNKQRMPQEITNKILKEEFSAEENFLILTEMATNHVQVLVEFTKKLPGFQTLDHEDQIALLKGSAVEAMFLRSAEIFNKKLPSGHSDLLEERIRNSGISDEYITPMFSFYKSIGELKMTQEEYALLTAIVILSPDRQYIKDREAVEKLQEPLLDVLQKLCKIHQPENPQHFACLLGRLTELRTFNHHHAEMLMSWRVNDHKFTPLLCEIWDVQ
Summary of the method: (§3)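 HepG2 cells were serum-starved overnight in FBS-free DMEM, then given DMSO or compound for 24 h in serum-free DMEM. Cells were lysed in RIPA buffer, sonicated on ice and centrifuged at 12000 rpm, 4 °C. Triglyceride and total cholesterol in the cleared lysate were measured by kits, with total protein by BCA. At least three experiments.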

[8] = target: T2, Bile acid receptor (Homo sapiens); assay: Antagonist activity at human FXR in human HepG2 cells assessed as reduction in triglyceride level at 10 uM after 24 hrs; assay type: functional, cell-based; summary of the method: as §3
[9] = target: T2, Bile acid receptor (Homo sapiens); assay: Antagonist activity at human FXR in human HepG2 cells assessed as inhibition of CDCA induced BSEP gene expression at 5 to 40 uM after 24 hrs by RT-PCR analysis; assay type: functional, cell-based
Summary of the method: (§4)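 HepG2 cells in 6-well plates were treated with varied concentrations of compound, with or without 100 μM CDCA, for 24 h. Total RNA was taken with TRIzol and cDNA made by reverse transcription. Cyp7A1, SHP, BSEP and SREBP1c mRNA were measured by quantitative RT-PCR and normalized to β-actin. Three independent experiments.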

[10] = target: T2, Bile acid receptor (Homo sapiens); assay: Antagonist activity at human FXR in human HepG2 cells assessed as inhibition of CDCA induced SHP gene expression at 5 to 40 uM after 24 hrs by RT-PCR analysis; assay type: functional, cell-based; summary of the method: as §4

inhibition [1]: inactive
Tm [3]: 58.7 °C
IC50 [4]: 8.96 µM
inhibition [7]: Dose-dependent effect
inhibition [8]: 35.2%
inhibition [10]: Active
Structure (SMILES): COc1cc(/C=C2\C(=O)N(c3cccc([N+](=O)[O-])c3)N=C2c2ccccc2)ccc1O
inhibition [2]: Active
inhibition [5]: Dose-dependent effect
inhibition at 40 µM [6]: 70.4%
inhibition [9]: Active
